Experiments:
[1] = Inhibition of isocitrate lyase (unknown origin)
[2] = Inhibition of sortase A (unknown origin)
A549 = assay: Cytotoxicity against human A549 cells by MTT assay; type: functional; details: read-out: LC50 (the source's name)
Summary of the method: (§1)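 LC50 is the concentration giving a 50% drop in cell viability relative to untreated controls without inhibitor. It is read from dose–response curves for each sample and reported as mean ± SD of three independent experiments (n = 3).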

K562 [3] = assay: Cytotoxicity against human K562 cells by MTT assay; type: functional; details: read-out: LC50 (the source's name); summary of the method: as §1
[4] = target: Sodium/potassium-transporting ATPase; assay: Inhibition of Na+/K+-ATPase (unknown origin); type: protein-complex assay, Homo sapiens
K562 [5] = assay: Ratio of doxorubicin LC50 to compound LC50 for human K562 cells; type: functional

Row | Structure (SMILES) | IC50 [1] [nM] | IC50 [2] [nM] | CC50 (A549) [nM] | CC50 (K562 [3]) [nM] | IC50 [4] [nM] | RatioLC50 (K562 [5])
1 | CO[C@@H](NC(C)=O)[C@H](O)[C@]1(C)CC[C@H](C(C)C)[C@@H]1c1cc([C@]2(O)Cc3cc(O)c(=O)c(C)c4c3[C@@H](O2)[C@H](O)[C@]2(C)CC[C@H](C(C)C)[C@H]42)cc(O)c(=O)c1C | > 100000 | > 100000 | 100 | 120 | > 100000 | 
2 | CC(=O)N[C@H](O)[C@H](O)[C@]1(C)CC[C@H](C(C)C)[C@@H]1c1cc([C@]2(O)Cc3cc(O)c(=O)c(C)c4c3[C@@H](O2)[C@H](O)[C@]2(C)CC[C@H](C(C)C)[C@H]42)cc(O)c(=O)c1C | > 100000 | > 100000 | 550 | 440 | > 100000 | 
3 | Cc1c([C@H]2[C@@H](C(C)C)CC[C@@]2(C)C(=O)CNCCS(=O)(=O)O)cc([C@]2(O)Cc3cc(O)c(=O)c(C)c4c3[C@@H](O2)[C@H](O)[C@]2(C)CC[C@H](C(C)C)[C@H]42)cc(O)c1=O | > 100000 | > 100000 | 110 | 320 | > 100000 | 
4 | CC(=O)O[C@@H](C=O)[C@]1(C)CC[C@H](C(C)C)[C@@H]1c1cc(/C(O)=C/c2cc(O)c(=O)c(C)c3c2[C@@H](O)[C@H](O)[C@]2(C)CC[C@H](C(C)C)[C@H]32)cc(O)c(=O)c1C | > 100000 | > 100000 | 380 | 40 | > 100000 | 17
5 | COc1cccc2c1C(=O)c1c(O)c3c(c(O)c1C2=O)C[C@@](O)(C(=O)CO)C[C@@H]3O[C@H]1C[C@H](N)[C@H](O)[C@H](C)O1 [DOXORUBICIN] |  |  | 520 | 700 |  | 
6 | CC(=O)O[C@@H](C=O)[C@]1(C)CC[C@H](C(C)C)[C@@H]1c1cc([C@]2(O)Cc3cc(O)c(=O)c(C)c4c3[C@@H](O2)[C@H](O)[C@]2(C)CC[C@H](C(C)C)[C@H]42)cc(O)c(=O)c1C [GUKULENIN A] | > 100000 | > 100000 | 320 | 260 | > 100000 | 

Reference: ChEMBL document CHEMBL2417500, “Cytotoxic diterpenoid pseudodimers from the Korean sponge Phorbas gukhulensis” (J Nat Prod, 2013)
